# Compound activity as filed in PubChem BioAssay.
# APJ agonist: agonists of human APJ apelin receptor; 330,000 compounds, 0.11% hits; P35414; CHO-K1 APJ PathHunter beta-arrestin, luminescence; 0% DMSO wells, 100% apelin; activation, % at 20 µM; AID 2520;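 active means activation more than six SD over the plate average, tested at 20 µM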;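 further: 0% = DMSO alone and 100% = apelin-13 at 10 nM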
#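 Assay system: engineered CHO-K1 APJ arrestin reporter cells; Amount: 1000 CHO-K1 reporter cells seeded per well; Dosing: one dose, 20 µM compound, 1% DMSO; Times: compound stimulation 90 min at 25 °C, detection 60 min; Measured by: luminescent beta-gal fragment complementation, chemiluminescent substrate; Read-out: APJ–arrestin association signal; Controls: DMSO vs Apelin-13 10 nM.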
# APJ antagonist: antagonists of human APJ apelin receptor | P35414 | CHO-K1 APJ beta-arrestin complementation, luminescence | inhibition, % at 20 µM | 330,000 compounds, 0.32% hits | AID 2521;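 active means inhibition above about 40% at 20 µM, limit read from the data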;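 further: cells challenged with 10 nM apelin-13 agonist together with compound; plate controls were apelin-13 plus DMSO wells for no effect and DMSO wells lacking apelin-13 for full effect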
# CXCR6 block: inhibitors of human CXCR6 receptor. AID 602244. 360,000 compounds, 0.36% hits. inhibition, % at 20 µM. CHO-K1 PathHunter CXCR6 beta-arrestin, luminescence; in the data active means inhibition above about 34%, passing the limit was not always enough;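 further: antagonist mode with CXCL16 agonist at 10 nM final; 0% = 10 nM CXCL16 with DMSO and 100% = unstimulated wells without agonist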
# Target sequence (O00574 whole entry, looked up): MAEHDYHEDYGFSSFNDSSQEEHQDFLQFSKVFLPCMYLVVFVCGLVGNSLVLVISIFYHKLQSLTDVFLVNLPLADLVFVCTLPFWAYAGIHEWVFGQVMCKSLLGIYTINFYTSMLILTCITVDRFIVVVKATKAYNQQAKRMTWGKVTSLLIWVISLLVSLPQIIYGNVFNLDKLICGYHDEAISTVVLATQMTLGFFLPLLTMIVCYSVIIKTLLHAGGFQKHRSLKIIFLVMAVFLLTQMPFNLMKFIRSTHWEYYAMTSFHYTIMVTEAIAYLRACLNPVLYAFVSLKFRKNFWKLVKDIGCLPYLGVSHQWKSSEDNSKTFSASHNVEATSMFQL
# CCR6 antag: antagonists of human CCR6 receptor; 340,000 compounds, 0.49% hits; AID 493098; inhibition, % at 20 µM; P51684; CHO-K1 CCR6 PathHunter beta-arrestin, luminescence, CCL20-stimulated;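 active means compounds whose inhibition of the agonist-driven luminescence signal at 20 µM reaches about 50%, limit read from the data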;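 further: cells stimulated with CCL20 at 14 nM final; plate controls were DMSO with CCL20 for no effect and DMSO without agonist for full effect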
# EBI2 antag: antagonists of human EBI2 receptor | EBI2 beta-arrestin recruitment, luminescence, 7a,25-OHC stimulated | inhibition, % at 5 µM | 360,000 compounds, 0.81% hits | P32249; in the data active means inhibition above about 38%;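 further: enzyme fragment complementation signal reports receptor beta-arrestin coupling in cells; 0% = agonist plus DMSO wells and 100% = wells without agonist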
# EBI2 conf: EBI2 (human) antagonism, single concentration confirmation | shares compounds with EBI2 antag | EBI2 beta-arrestin luminescence, 7a,25-OHC antagonism | inhibition, % at 5 µM | 2,400 compounds, 29% hits;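 active means inhibition of at least 50%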
# EBI2 agonist: activates EBI2, counter-screen for EBI2 antagonists; activation, % at 5 µM; EBI2-expressing cells, agonist mode, luminescence, 60 min; 0% vehicle, 100% 7α,25-dihydroxycholesterol control; shares compounds with EBI2 antag; 2,400 tested, under 10 active;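 active means activation of at least 50%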
# bGal cs: inhibits E. coli beta-galactosidase, counter-screen for EBI2 antagonists | shares compounds with EBI2 antag | 2,400 compounds, 1% hits | purified beta-galactosidase, luminescent Galacton Star, 15 min | AID 652176 | inhibition, % at 5 µM;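 active means replicate-average signal at least 3 plate SD below neutral wells, shown as high inhibition, flagging enzyme-inhibiting false positives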;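 further: 0% = DMSO wells with enzyme and 100% = wells lacking enzyme; higher means stronger loss of beta-gal luminescence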
# * = called active by the depositor; / = no result given. The list is not random: actives were taken first. Their share in the collection is about 1.5%.
SMILES,APJ agonist,APJ antagonist,CXCR6 block,CCR6 antag,EBI2 antag,EBI2 conf,EBI2 agonist,bGal cs
CC1CCCC(NC(=O)COC(=O)[C@@H](NC(=O)c2ccccc2Cl)C(C)C)C1C (stereo partly specified),0,-8,9,16,5,/,/,/
O=C1C=C(c2ccc3ncccc3c2)C[C@@H](c2ccc3c(c2)OCO3)C1,-3,11,3,22,66*,45,-1,-4
COc1ccc(N2CC(C(=O)Nc3ccc(S(=O)(=O)N4CCCCC4)cc3)CC2=O)cc1 (stereo unspecified),-2,-13,1,16,75*,56*,1,0
CC(CN1CCCCC1)OC(=O)/C=C/c1ccccc1 (stereo unspecified),-5,-14,-10,3,1,/,/,/
O=C(COc1ccccc1)N1CCN(c2ccc([N+](=O)[O-])c(N3CCCCC3)c2)CC1,-3,2,1,19,50*,20,0,12
COc1ccc(/C=C/C(=O)N2CCN(S(=O)(=O)c3ccccc3)CC2)cc1OC,-3,-15,-5,0,46*,20,1,4
O=C(C[C@@H]1CC[C@@H]2[C@H](COC[C@H](O)CN2CCC(F)(F)F)O1)NCc1ccc2c(c1)OCO2,/,/,/,/,-3,/,/,/
Cc1ccc(C(=O)C2CCN(C(=O)c3ccc(C)cc3)CC2)cc1,-1,8,-1,9,57*,32,0,-14
Cc1ccc(S(=O)(=O)N2CCN(CC(=O)N/N=C/C=C/c3ccccc3)CC2)cc1,0,-4,-1,-5,43*,31,0,9
O=C(NCc1ccc2c(c1)OCO2)C1CCN(S(=O)(=O)c2ccc(Br)s2)CC1,3,1,-4,-4,44*,18,-1,-4
Cc1ccc(N2CC(C(=O)Nc3cc(C)ccc3F)CC2=O)cc1 (stereo unspecified),-4,-3,2,8,53*,41,1,1
Cc1cccc(Oc2nc3ccccn3c(=O)c2/C=C(\C#N)C(=O)NC2CCS(=O)(=O)C2)c1 (stereo unspecified),-1,-6,5,-1,45*,53*,0,-18
CC1CC(C)CN(S(=O)(=O)N2CCCC(C(=O)NCCc3ccc(Cl)cc3)C2)C1 (stereo unspecified),-2,-11,-2,22,57*,52*,-1,-18
COC(=O)[C@@]1(Cc2ccc(F)cc2)[C@H]2c3cc(C(=O)N4CCCC4)n(CCc4c[nH]c5ccccc45)c3C[C@H]2CN1C(=O)c1ccccc1,/,/,11,/,53*,24,0,-8
Nc1nc(=O)n(C2CCCO2)cc1Br (stereo unspecified),/,/,1,-9,-3,/,/,/
CCc1ccccc1S(=O)(=O)c1c(C)cc(C)nc1Cl,-3,10,4,1,-1,/,/,/
CC(=O)c1ccc(N2CCN(C(=O)c3cc(-c4ccncc4)nc4ccc(Cl)cc34)CC2)cc1,18,-30,-25,-2,45*,25,2,8
CCn1c(CNC(=O)c2ccco2)nnc1SCC(=O)Nc1cc(F)ccc1C,0,17,2,-3,5,/,/,/
Cc1nn(-c2nc3ccccc3[nH]2)c(=O)c2ccccc12,/,/,7,3,2,/,/,/
COc1ccc(Nc2ccnc3ccccc23)cc1,-4,4,-8,-6,8,/,/,/
Cc1cc(C)c(S(=O)(=O)Nc2ccccc2-c2ccccc2)c(C)c1,-2,-7,-1,29,57*,28,0,7
O=C1Nc2ccc(F)cc2C12Nc1ccccc1-c1nnc(SCc3ccccc3)nc1O2 (stereo unspecified),-12,32,5,30,19,/,/,/
COc1ccccc1N1CCN(C(=O)c2cc3c(C)nc4ccccc4c3o2)CC1,7,-40,-12,-15,74*,53*,2,3
c1ccc(OCCN2CCN(C(c3ccccc3)c3ccccc3)CC2)cc1,-4,0,17,24,45*,5,0,-10
O=C(CSc1nc2cc([N+](=O)[O-])ccc2n1-c1ccccc1)NCc1ccc2c(c1)OCO2,-4,15,-3,4,55*,24,-1,-8
SMILES,APJ agonist,APJ antagonist,CXCR6 block,CCR6 antag,EBI2 antag,EBI2 conf,EBI2 agonist,bGal cs
CCN(CC(=O)Nc1c(F)cccc1F)C(=O)/C=C/c1ccc(C)cc1,-5,14,5,-8,94*,80*,-1,-6
O=C(COc1ccccc1)N1CCN(c2ccccc2)CC1,-2,12,3,11,30,/,/,/
Cc1cccc2c(C(=O)N3CCN(c4ccccc4)CC3)cc(-c3ccncc3)nc12,-2,2,0,4,47*,28,0,-2
CN(C(=O)COC(=O)COc1ccc(Cl)cc1)C1CCCCC1,-3,-30,-7,-14,3,/,/,/
O=C(c1cc2cc(Cl)ccc2[nH]1)N1CCN(c2ccccn2)CC1,-2,12,-6,-7,80*,67*,-2,-8
O=S(=O)(Nc1ccccc1-c1ccccc1)c1ccccc1,/,/,6,27,9,/,/,/
COc1ccccc1N1CCN(C(=O)c2cc(-c3ccc(C)cc3)on2)CC1,-6,7,0,3,64*,44,0,1
Cc1ccc(C2=NS(=O)(=O)N(C)C(C(=O)NC(C)c3ccccc3)=C2)cc1 (stereo unspecified),-2,9,4,20,40*,19,1,5
O=S(=O)(c1ccc(Cl)cc1)N1CCCC(c2nc(-c3ccc(F)cc3)no2)C1 (stereo unspecified),-3,9,-4,19,24,/,/,/
O=C(NNc1c2ccccc2nc2ccccc12)c1ccccc1O,-5,27,26,43,26,/,/,/
COc1ccc(-c2nc(C)ncc2-c2ccc(Cl)cc2)c(O)c1,-3,16,6,12,54*,26,-1,-6
Cc1nc(N2CCN(C(=O)COc3ccccc3)CC2)c2c(C)c(C)sc2n1,2,7,-8,7,51*,28,-1,-6
CCN1C(=O)c2ccccc2Sc2ccc(C(=O)NCCCN(CC(C)C)CC(C)C)cc21,-6,-5,25,16,-12,/,/,/
O=C(c1cc2c(ccc3ccccc32)o1)N1CCN(c2ncc(C(F)(F)F)cc2Cl)CC1,5,17,-3,-2,91*,79*,0,4
COc1ccc([C@H]2CC(=O)C=C(c3ccc4c(c3)sc3ccccc34)C2)cc1,-1,7,0,20,55*,19,1,9
